Laboratory results as given in ChEMBL document CHEMBL1128586, “Antihyperglycemic N-sulfonyl-1a,2,6,6a-tetrahydro-1H,4H- [1,3]dioxepino[5,6-b]azirines: synthesis, X-ray structure analysis, conformational behavior, quantitative structure-property relationships, and quantitative structure-activity relationships” (J Med Chem, 1995).

Key:
Type in all cases: functional
Rattus norvegicus [1] = test: Effect on blood glucose levels in healthy rat at subcutaneous dose of 20 mg/kg at 60 min
How it was run: (§1)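 Healthy (nondiabetic) fasted animals: CBA mice (20-25 g) or Fischer rats (160-200 g), fasted 16 h before treatment. Single iv or sc dose given at zero time; drug dissolved in minimal DMSO, diluted with 0.9% saline. Tail-vein blood sampled over time; glucose measured by enzymatic-colorimetric kit, expressed as mmol/L whole blood; group sizes 6-12.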

Mus musculus [2] = test: Effect on blood glucose levels in healthy mice at intravenous dose of 20 mg/kg at 0 min; how it was run: as §1
Mus musculus [3] = test: Hypoglycemic effect of compound 1 hr after subcutaneous administration of 20 mg/kg dose in alloxanized mice and expressed as percent of initial blood glucose level
How it was run: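 CBA mice of either sex, 20-25 g, made diabetic by single tail-vein alloxan monohydrate 65 mg/kg and tested 48 h later. Compound given sc at 20 mg/kg, dissolved in minimal DMSO and diluted with 0.9% saline. Tail-vein blood sampled before dosing and at 1 h. Glucose measured by enzymatic-colorimetric kit and expressed as percent of the initial sample.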

Mus musculus [4] = test: Effect on blood glucose levels in healthy mice at intravenous dose of 5 mg/kg at 40 min; how it was run: as §1
Mus musculus [5] = test: Effect on blood glucose levels in healthy mice at intravenous dose of 20 mg/kg at 40 min; how it was run: as §1
Mus musculus [6] = test: Effect on blood glucose levels in healthy mice at intravenous dose of 5 mg/kg at 0 min; how it was run: as §1
Mus musculus [7] = test: Effect on blood glucose levels in healthy mice at subcutaneous dose of 20 mg/kg at 0 min; how it was run: as §1
Mus musculus [8] = test: Effect on blood glucose levels in healthy mice at subcutaneous dose of 20 mg/kg at 120 min; how it was run: as §1
Mus musculus [9] = test: Effect on blood glucose levels in healthy mice at subcutaneous dose of 100 mg/kg at 120 min; how it was run: as §1
Rattus norvegicus [10] = test: Effect on blood glucose levels in healthy rat at subcutaneous dose of 20 mg/kg at 0 min; how it was run: as §1
Mus musculus [11] = test: Effect on blood glucose levels in healthy mice at intravenous dose of 5 mg/kg at 60 min; how it was run: as §1
Mus musculus [12] = test: Hypoglycemic effect of compound 1 hr after subcutaneous administration of a 20 mg/kg dose in alloxanized mice and expressed as hypoglycemic activity ratio (hAR) taking metformin as standard
How it was run: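 Alloxan-diabetic CBA mice (65 mg/kg iv alloxan, used after 48 h) received 20 mg/kg sc in DMSO/saline. Glucose was measured enzymatically in tail-vein blood and expressed as %BGL at 1 h. HAR = (100 − %BGL of compound)/(100 − %BGL of metformin), with metformin tested at the same dose and route.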

Mus musculus [13] = test: Effect on blood glucose levels in healthy mice at subcutaneous dose of 20 mg/kg at 60 min; how it was run: as §1
Mus musculus [14] = test: Effect on blood glucose levels in healthy mice at intravenous dose of 20 mg/kg at 60 min; how it was run: as §1
Mus musculus [15] = test: Effect on blood glucose levels in healthy mice at subcutaneous dose of 100 mg/kg at 0 min; how it was run: as §1
Mus musculus [16] = test: Effect on blood glucose levels in healthy mice at subcutaneous dose of 100 mg/kg at 60 min; how it was run: as §1

SMILES | BGL (Mus musculus [3]) | HAR (Mus musculus [12]) | other results
CC(=O)Nc1ccc(S(=O)(=O)N2[C@@H]3COCOC[C@@H]32)cc1 (stereo partly specified) | 37% | 4.5 | Blood glucose (Rattus norvegicus [1]): 5.44 mM (l of whole blood)-1; Blood glucose (Mus musculus [2]): 8.83 mM (l of whole blood)-1; Blood glucose (Mus musculus [4]): 8.61 mM (l of whole blood)-1; Blood glucose (Mus musculus [5]): 9.3 mM (l of whole blood)-1; Blood glucose (Mus musculus [6]): 8.35 mM (l of whole blood)-1; Blood glucose (Mus musculus [7]): 12.43 mM (l of whole blood)-1; Blood glucose (Mus musculus [8]): 13.15 mM (l of whole blood)-1; Blood glucose (Mus musculus [9]): 13.17 mM (l of whole blood)-1; Blood glucose (Rattus norvegicus [10]): 5.52 mM (l of whole blood)-1; Blood glucose (Mus musculus [11]): 8.72 mM (l of whole blood)-1; Blood glucose (Mus musculus [13]): 14.41 mM (l of whole blood)-1; Blood glucose (Mus musculus [14]): 8.82 mM (l of whole blood)-1; Blood glucose (Mus musculus [15]): 11.72 mM (l of whole blood)-1; Blood glucose (Mus musculus [16]): 12.09 mM (l of whole blood)-1
Cc1ccc(S(=O)(=O)N2[C@@H]3COCOC[C@@H]32)cc1 (stereo partly specified) | 94% | 0.42 | 
O=S(=O)(c1ccc(Br)cc1)N1[C@@H]2COCOC[C@@H]21 (stereo partly specified) | 107% | -0.5 | 
O=S(=O)(c1ccccc1)N1[C@@H]2COCOC[C@@H]21 (stereo partly specified) | 53% | 3.36 | 
CC(=O)Nc1ccc(S(=O)(=O)N2[C@@H]3CO[C@H](C(C)C)OC[C@@H]32)cc1 (stereo partly specified) | 84.8% | 1.08 | 
CC(=O)Nc1ccc(S(=O)(=O)N2[C@@H]3CO[C@@H](C(C)C)OC[C@@H]32)cc1 (stereo partly specified) | 85% | 1.07 | 
CC(C)[C@@H]1OC[C@@H]2[C@H](CO1)N2S(=O)(=O)c1ccc([N+](=O)[O-])cc1 (stereo partly specified) | 78% | 1.57 | 
O=S(=O)(c1ccc(F)cc1)N1[C@@H]2COCOC[C@@H]21 (stereo partly specified) | 76% | 1.71 | 
COc1ccc(S(=O)(=O)N2[C@@H]3COCOC[C@@H]32)cc1 (stereo partly specified) | 78% | 1.57 | 
O=S(=O)(c1ccc(Cl)cc1)N1[C@@H]2COCOC[C@@H]21 (stereo partly specified) | 77% | 1.64 | 
CN(C)C(=N)NC(=N)N [METFORMIN] | 86% | 1 | 
